From ChEMBL document CHEMBL5329146, “Thiourea derivatives containing 4-arylthiazoles and d-glucose moiety: design, synthesis, antimicrobial activity evaluation, and molecular docking/dynamics simulations” (RSC Med Chem, 2023)
≈ marks a conversion by molar mass, not a printed value.

What was measured:
[1] = test system: Aspergillus niger; test: Antifungal activity against Aspergillus niger assessed as inhibition of fungal growth incubated for 72 hrs by agar dilution method; assay type: functional
How it was run: (§1)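 Agar dilution on Sabouraud dextrose agar, with compound solutions at 400 down to 0.78 μg mL−1 (twofold series). Fungal suspensions containing […] were applied to agar plates serially diluted with test compound. Plates were incubated at 35 °C, and MIC was read after 72 h. Experiments were performed three times.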

[2] = test system: Aspergillus flavus; test: Antifungal activity against Aspergillus flavus assessed as inhibition of fungal growth incubated for 72 hrs by agar dilution method; assay type: functional; how it was run: as §1
[3] = test system: Candida albicans; test: Antifungal activity against Candida albicans assessed as inhibition of fungal growth incubated for 72 hrs by agar dilution method; assay type: functional; how it was run: as §1
[4] = test system: Saccharomyces cerevisiae; test: Antifungal activity against Saccharomyces cerevisiae assessed as inhibition of fungal growth incubated for 72 hrs by agar dilution method; assay type: functional; how it was run: as §1
[5] = test system: Fusarium oxysporum; test: Antifungal activity against Fusarium oxysporum assessed as inhibition of fungal growth incubated for 72 hrs by agar dilution method; assay type: functional; how it was run: as §1
[6] = test system: Bacillus subtilis; test: Antibacterial activity against Bacillus subtilis assessed as inhibition of visible bacterial growth incubated for 18 to 20 hrs by microbroth dilution method; assay type: functional; conditions: time 18-20 hrs
How it was run: (§2)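 Inoculum was a 4–6 h broth culture adjusted to 0.5 McFarland turbidity and diluted to a final 5 × 10^5 CFU mL−1. Plates were incubated at 35 °C for 18–20 h. MIC was the lowest concentration giving complete inhibition of visible growth. Run three times.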

[7] = test system: Clostridioides difficile; test: Antibacterial activity against Clostridium difficile assessed as inhibition of visible bacterial growth incubated for 18 to 20 hrs by microbroth dilution method; assay type: functional; conditions: time 18-20 hrs
[8] = test system: Staphylococcus aureus; test: Antibacterial activity against Staphylococcus aureus assessed as inhibition of visible bacterial growth incubated for 18 to 20 hrs by microbroth dilution method; assay type: functional; conditions: time 18-20 hrs; how it was run: as §2
[9] = test system: Staphylococcus epidermidis; test: Antibacterial activity against Staphylococcus epidermidis assessed as inhibition of visible bacterial growth incubated for 18 to 20 hrs by microbroth dilution method; assay type: functional; conditions: time 18-20 hrs; how it was run: as §2
[10] = test system: Streptococcus pneumoniae; test: Antibacterial activity against Streptococcus pneumoniae assessed as inhibition of visible bacterial growth incubated for 18 to 20 hrs by microbroth dilution method; assay type: functional; conditions: time 18-20 hrs
[11] = test system: Escherichia coli; test: Antibacterial activity against Escherichia coli assessed as inhibition of visible bacterial growth incubated for 18 to 20 hrs by microbroth dilution method; assay type: functional; conditions: time 18-20 hrs; how it was run: as §2
[12] = test system: Klebsiella pneumoniae; test: Antibacterial activity against Klebsiella pneumoniae assessed as inhibition of visible bacterial growth incubated for 18 to 20 hrs by microbroth dilution method; assay type: functional; conditions: time 18-20 hrs; how it was run: as §2
[13] = test system: Pseudomonas aeruginosa; test: Antibacterial activity against Pseudomonas aeruginosa assessed as inhibition of visible bacterial growth incubated for 18 to 20 hrs by microbroth dilution method; assay type: functional; conditions: time 18-20 hrs; how it was run: as §2
[14] = test system: Salmonella typhimurium; test: Antibacterial activity against Salmonella typhimurium assessed as inhibition of visible bacterial growth incubated for 18 to 20 hrs by microbroth dilution method; assay type: functional, Salmonella enterica subsp. enterica serovar Typhimurium; conditions: Salmonella enterica; time 18-20 hrs; how it was run: as §2
[15] = molecular target: DNA gyrase (Staphylococcus aureus, UniProt P0A0K8+P20831); test: Inhibition of Staphylococcus aureus DNA gyrase incubated for 30 mins in presence of relaxed plasmid DNA by supercoiling based gel electrophoresis analysis; assay type: protein-complex assay
[16] = molecular target: Topoisomerase IV (Staphylococcus aureus, UniProt P0C1S7+P0C1U9); test: Inhibition of Staphylococcus aureus DNA topoisomerase 4 using supercoiled plasmid DNA as substrate; assay type: protein-complex assay
[17] = molecular target: Dihydrofolate reductase (Staphylococcus aureus, UniProt P0A017); test: Inhibition of Staphylococcus aureus DHFR preincubated for 5 mins followed by dihydrofolic acid addition and measured for 10 mins by absorbance based assay
Dihydrofolate reductase, sequence (P0A017 whole entry): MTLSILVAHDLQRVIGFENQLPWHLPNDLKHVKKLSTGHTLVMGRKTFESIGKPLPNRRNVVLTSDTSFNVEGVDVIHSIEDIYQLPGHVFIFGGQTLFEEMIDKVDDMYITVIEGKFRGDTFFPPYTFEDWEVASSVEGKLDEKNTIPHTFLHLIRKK

DNA gyrase, sequence (P0A0K8 whole entry): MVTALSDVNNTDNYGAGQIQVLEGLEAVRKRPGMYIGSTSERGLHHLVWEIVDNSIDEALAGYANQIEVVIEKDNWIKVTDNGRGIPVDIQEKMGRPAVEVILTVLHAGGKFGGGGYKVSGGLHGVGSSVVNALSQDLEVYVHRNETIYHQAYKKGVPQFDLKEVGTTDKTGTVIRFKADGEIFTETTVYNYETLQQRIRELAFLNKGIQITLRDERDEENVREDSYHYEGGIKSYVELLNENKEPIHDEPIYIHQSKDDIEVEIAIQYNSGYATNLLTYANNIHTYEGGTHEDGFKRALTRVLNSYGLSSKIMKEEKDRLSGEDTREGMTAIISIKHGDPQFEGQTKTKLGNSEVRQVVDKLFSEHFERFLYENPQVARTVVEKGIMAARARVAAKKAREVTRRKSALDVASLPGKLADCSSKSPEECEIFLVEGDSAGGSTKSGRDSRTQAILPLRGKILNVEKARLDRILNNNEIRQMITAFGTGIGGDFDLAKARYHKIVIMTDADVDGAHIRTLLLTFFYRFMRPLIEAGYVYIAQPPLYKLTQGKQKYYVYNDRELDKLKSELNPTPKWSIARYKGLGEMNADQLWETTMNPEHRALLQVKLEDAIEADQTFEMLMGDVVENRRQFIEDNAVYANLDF
DNA gyrase, sequence (P20831 whole entry): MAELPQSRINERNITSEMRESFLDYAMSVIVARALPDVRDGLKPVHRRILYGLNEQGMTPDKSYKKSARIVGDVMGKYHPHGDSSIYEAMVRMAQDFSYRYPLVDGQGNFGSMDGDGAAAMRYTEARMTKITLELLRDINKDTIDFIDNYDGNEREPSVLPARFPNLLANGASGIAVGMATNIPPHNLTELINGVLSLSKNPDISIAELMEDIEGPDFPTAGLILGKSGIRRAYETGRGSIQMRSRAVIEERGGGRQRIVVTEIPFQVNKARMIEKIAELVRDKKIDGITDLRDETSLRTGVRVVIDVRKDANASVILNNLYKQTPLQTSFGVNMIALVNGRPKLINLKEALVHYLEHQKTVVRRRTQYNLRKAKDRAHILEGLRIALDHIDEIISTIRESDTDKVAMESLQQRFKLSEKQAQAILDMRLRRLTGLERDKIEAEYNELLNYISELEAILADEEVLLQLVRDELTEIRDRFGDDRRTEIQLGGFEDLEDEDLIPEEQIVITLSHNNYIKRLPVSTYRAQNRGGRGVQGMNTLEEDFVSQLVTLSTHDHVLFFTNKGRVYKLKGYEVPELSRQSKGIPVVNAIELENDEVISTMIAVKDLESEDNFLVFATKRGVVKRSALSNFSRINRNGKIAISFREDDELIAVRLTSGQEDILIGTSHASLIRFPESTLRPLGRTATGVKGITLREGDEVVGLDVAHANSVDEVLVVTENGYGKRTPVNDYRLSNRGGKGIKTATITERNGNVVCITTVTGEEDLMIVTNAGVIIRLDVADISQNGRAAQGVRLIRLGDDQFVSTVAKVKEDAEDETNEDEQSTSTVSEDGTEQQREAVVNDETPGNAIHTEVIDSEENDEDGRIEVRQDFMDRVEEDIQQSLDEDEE
Topoisomerase IV, sequence (P0C1U9 whole entry): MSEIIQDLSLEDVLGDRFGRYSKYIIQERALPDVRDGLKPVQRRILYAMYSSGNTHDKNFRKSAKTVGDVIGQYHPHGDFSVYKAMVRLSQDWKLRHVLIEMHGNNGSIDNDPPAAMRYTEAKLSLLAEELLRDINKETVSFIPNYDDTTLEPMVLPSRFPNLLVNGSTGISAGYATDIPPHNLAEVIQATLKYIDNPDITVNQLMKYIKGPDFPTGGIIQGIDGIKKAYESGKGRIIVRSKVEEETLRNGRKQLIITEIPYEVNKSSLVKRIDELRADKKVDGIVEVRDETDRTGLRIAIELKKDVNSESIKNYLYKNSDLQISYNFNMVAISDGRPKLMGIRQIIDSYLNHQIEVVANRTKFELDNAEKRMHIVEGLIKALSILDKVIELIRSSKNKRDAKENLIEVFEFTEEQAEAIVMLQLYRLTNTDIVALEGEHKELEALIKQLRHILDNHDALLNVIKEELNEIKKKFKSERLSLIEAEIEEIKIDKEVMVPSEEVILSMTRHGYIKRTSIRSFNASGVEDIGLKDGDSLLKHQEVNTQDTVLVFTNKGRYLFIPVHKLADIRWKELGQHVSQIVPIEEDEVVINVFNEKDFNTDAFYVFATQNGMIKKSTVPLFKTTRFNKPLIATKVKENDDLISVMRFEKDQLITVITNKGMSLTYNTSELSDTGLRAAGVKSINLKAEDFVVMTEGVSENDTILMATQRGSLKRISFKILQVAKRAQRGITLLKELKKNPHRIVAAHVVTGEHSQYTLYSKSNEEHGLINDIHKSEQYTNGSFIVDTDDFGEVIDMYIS
Topoisomerase IV, sequence (P0C1S7 whole entry): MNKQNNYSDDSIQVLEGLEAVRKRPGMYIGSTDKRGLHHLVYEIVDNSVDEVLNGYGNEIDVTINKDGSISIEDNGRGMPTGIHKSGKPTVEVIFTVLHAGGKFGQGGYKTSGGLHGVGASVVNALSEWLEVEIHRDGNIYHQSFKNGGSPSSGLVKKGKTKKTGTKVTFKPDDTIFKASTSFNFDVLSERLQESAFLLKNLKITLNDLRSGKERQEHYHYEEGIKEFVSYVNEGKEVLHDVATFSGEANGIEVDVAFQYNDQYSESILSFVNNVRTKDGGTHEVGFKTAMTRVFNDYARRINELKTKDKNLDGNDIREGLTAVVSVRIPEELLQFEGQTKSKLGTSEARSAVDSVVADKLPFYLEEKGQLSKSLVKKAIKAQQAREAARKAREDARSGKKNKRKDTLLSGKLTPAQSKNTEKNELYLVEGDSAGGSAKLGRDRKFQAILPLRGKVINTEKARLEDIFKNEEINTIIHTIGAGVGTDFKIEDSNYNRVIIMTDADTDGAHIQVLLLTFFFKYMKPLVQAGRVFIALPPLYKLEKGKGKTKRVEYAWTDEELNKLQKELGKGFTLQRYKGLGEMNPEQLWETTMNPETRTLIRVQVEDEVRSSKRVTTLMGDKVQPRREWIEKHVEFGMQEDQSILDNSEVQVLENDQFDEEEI

SMILES | MIC [1] [µg/mL] | MIC [2] [µg/mL] | MIC [3] [µg/mL] | MIC [4] [µg/mL] | MIC [5] [µg/mL] | MIC [6] [µg/mL] | MIC [7] [µg/mL] | MIC [8] [µg/mL] | MIC [9] [µg/mL] | MIC [10] [µg/mL] | MIC [11] [µg/mL] | MIC [12] [µg/mL] | MIC [13] [µg/mL] | MIC [14] [µg/mL] | IC50 [15] [µM] | IC50 [16] [µM] | IC50 [17] [µM]
Clc1ccc(COC(Cn2ccnc2)c2ccc(Cl)cc2Cl)c(Cl)c1 (configuration not stated) [MICONAZOLE] | 1.56 (≈ 3.75 µM) | 1.56 (≈ 3.75 µM) | 3.12 (≈ 7.51 µM) | 3.12 (≈ 7.51 µM) | 3.12 (≈ 7.51 µM) |  |  |  |  |  |  |  |  |  |  |  | 
CC(=O)OC[C@H]1O[C@@H](NC(=S)Nc2nc(-c3ccc(Cl)cc3)cs2)[C@H](OC(C)=O)[C@@H](OC(C)=O)[C@@H]1OC(C)=O | 25 (≈ 41.7 µM) | 25 (≈ 41.7 µM) | 25 (≈ 41.7 µM) | 3.12 (≈ 5.21 µM) | 3.12 (≈ 5.21 µM) | 12.5 (≈ 20.8 µM) | 12.5 (≈ 20.8 µM) | 3.12 (≈ 5.21 µM) | 3.12 (≈ 5.21 µM) | 400 (≈ 667 µM) | 50 (≈ 83.3 µM) | 12.5 (≈ 20.8 µM) | 200 (≈ 333 µM) | 12.5 (≈ 20.8 µM) | 2.82 | 68.7 | 0.23
OC(Cn1cncn1)(Cn1cncn1)c1ccc(F)cc1F [FLUCONAZOLE] | 1.56 (≈ 5.09 µM) | 0.78 (≈ 2.55 µM) | 0.78 (≈ 2.55 µM) | 0.78 (≈ 2.55 µM) | 0.78 (≈ 2.55 µM) |  |  |  |  |  |  |  |  |  |  |  | 
CC(=O)OC[C@H]1O[C@@H](NC(=S)Nc2nc(-c3ccc(Br)cc3)cs2)[C@H](OC(C)=O)[C@@H](OC(C)=O)[C@@H]1OC(C)=O | 50 (≈ 77.6 µM) | 3.12 (≈ 4.85 µM) | 50 (≈ 77.6 µM) | 25 (≈ 38.8 µM) | 0.78 (≈ 1.21 µM) | 3.12 (≈ 4.85 µM) | 6.25 (≈ 9.7 µM) | 12.5 (≈ 19.4 µM) | 25 (≈ 38.8 µM) | 50 (≈ 77.6 µM) | 1.56 (≈ 2.42 µM) | 6.25 (≈ 9.7 µM) | 100 (≈ 155 µM) | 0.78 (≈ 1.21 µM) |  |  | 
CN[C@H](CC(C)C)C(=O)N[C@H]1C(=O)N[C@@H](CC(N)=O)C(=O)N[C@H]2C(=O)N[C@H]3C(=O)N[C@H](C(=O)N[C@H](C(=O)O)c4cc(O)cc(O)c4-c4cc3ccc4O)[C@H](O)c3ccc(c(Cl)c3)Oc3cc2cc(c3O[C@@H]2O[C@H](CO)[C@@H](O)[C@H](O)[C@H]2O[C@H]2C[C@](C)(N)[C@H](O)[C@H](C)O2)Oc2ccc(cc2Cl)[C@H]1O [VANCOMYCIN] |  |  |  |  |  | 1.56 (≈ 1.08 µM) | 1.56 (≈ 1.08 µM) | 1.56 (≈ 1.08 µM) | 0.78 (≈ 0.538 µM) | 1.56 (≈ 1.08 µM) |  |  |  |  |  |  | 
O=C(O)c1cn(C2CC2)c2cc(N3CCNCC3)c(F)cc2c1=O [CIPROFLOXACIN] |  |  |  |  |  | 3.12 (≈ 9.43 µM) |  | 3.12 (≈ 9.43 µM) | 3.12 (≈ 9.43 µM) |  |  | 1.56 (≈ 4.71 µM) | 1.56 (≈ 4.71 µM) | 1.56 (≈ 4.71 µM) |  |  | 
CC(=O)OC[C@H]1O[C@@H](NC(=S)Nc2nc(-c3ccccc3)cs2)[C@H](OC(C)=O)[C@@H](OC(C)=O)[C@@H]1OC(C)=O | 0.78 (≈ 1.38 µM) | 50 (≈ 88.4 µM) | 3.12 (≈ 5.52 µM) | 1.56 (≈ 2.76 µM) | 6.25 (≈ 11 µM) | 25 (≈ 44.2 µM) | 50 (≈ 88.4 µM) | 200 (≈ 354 µM) | 0.78 (≈ 1.38 µM) | 25 (≈ 44.2 µM) | 100 (≈ 177 µM) | 25 (≈ 44.2 µM) | 6.25 (≈ 11 µM) | 400 (≈ 707 µM) |  |  | 
CC(=O)OC[C@H]1O[C@@H](NC(=S)Nc2nc(-c3cccc([N+](=O)[O-])c3)cs2)[C@H](OC(C)=O)[C@@H](OC(C)=O)[C@@H]1OC(C)=O | 3.12 (≈ 5.12 µM) | 0.78 (≈ 1.28 µM) | 100 (≈ 164 µM) | 6.25 (≈ 10.2 µM) | 50 (≈ 81.9 µM) | 6.25 (≈ 10.2 µM) | 0.78 (≈ 1.28 µM) | 6.25 (≈ 10.2 µM) | 12.5 (≈ 20.5 µM) | 0.78 (≈ 1.28 µM) | 0.78 (≈ 1.28 µM) | 3.12 (≈ 5.12 µM) | 3.12 (≈ 5.12 µM) | 3.12 (≈ 5.12 µM) |  |  | 
COc1ccc(-c2csc(NC(=S)N[C@@H]3O[C@H](COC(C)=O)[C@@H](OC(C)=O)[C@H](OC(C)=O)[C@H]3OC(C)=O)n2)cc1 | 6.25 (≈ 10.5 µM) | 6.25 (≈ 10.5 µM) | 0.78 (≈ 1.31 µM) | 12.5 (≈ 21 µM) | 12.5 (≈ 21 µM) | 400 (≈ 672 µM) | 3.12 (≈ 5.25 µM) | 1.56 (≈ 2.62 µM) | 100 (≈ 168 µM) | 3.12 (≈ 5.25 µM) | 3.12 (≈ 5.25 µM) | 1.56 (≈ 2.62 µM) | 12.5 (≈ 21 µM) | 6.25 (≈ 10.5 µM) | 1.37 | 79.2 | 0.17
CC(=O)OC[C@H]1O[C@@H](NC(=S)Nc2nc(-c3ccc(C)cc3)cs2)[C@H](OC(C)=O)[C@@H](OC(C)=O)[C@@H]1OC(C)=O | 12.5 (≈ 21.6 µM) | 12.5 (≈ 21.6 µM) | 400 (≈ 690 µM) | 0.78 (≈ 1.35 µM) | 200 (≈ 345 µM) | 100 (≈ 173 µM) | 25 (≈ 43.1 µM) | 25 (≈ 43.1 µM) | 400 (≈ 690 µM) | 12.5 (≈ 21.6 µM) | 6.25 (≈ 10.8 µM) | 200 (≈ 345 µM) | 50 (≈ 86.3 µM) | 25 (≈ 43.1 µM) |  |  | 
COc1ccc(-c2csc(NC(=S)N[C@@H]3O[C@H](COC(C)=O)[C@@H](OC(C)=O)[C@H](OC(C)=O)[C@H]3OC(C)=O)n2)cc1[N+](=O)[O-] | 100 (≈ 156 µM) | 1.56 (≈ 2.44 µM) | 12.5 (≈ 19.5 µM) | 200 (≈ 312 µM) | 25 (≈ 39 µM) | 50 (≈ 78 µM) | 200 (≈ 312 µM) | 0.78 (≈ 1.22 µM) | 50 (≈ 78 µM) | 6.25 (≈ 9.76 µM) | 200 (≈ 312 µM) | 0.78 (≈ 1.22 µM) | 0.78 (≈ 1.22 µM) | 50 (≈ 78 µM) | 1.25 | 67.3 | 0.13
CCc1ccc(-c2csc(NC(=S)N[C@@H]3O[C@H](COC(C)=O)[C@@H](OC(C)=O)[C@H](OC(C)=O)[C@H]3OC(C)=O)n2)cc1 | 200 (≈ 337 µM) | 200 (≈ 337 µM) | 6.25 (≈ 10.5 µM) | 400 (≈ 674 µM) | 400 (≈ 674 µM) | 0.78 (≈ 1.31 µM) | 400 (≈ 674 µM) | 400 (≈ 674 µM) | 6.25 (≈ 10.5 µM) | 100 (≈ 168 µM) | 12.5 (≈ 21.1 µM) | 50 (≈ 84.2 µM) | 25 (≈ 42.1 µM) | 100 (≈ 168 µM) |  |  | 
